From ChEMBL document CHEMBL1144474, “Synthesis and anti-HIV-1 activity evaluation of 5-alkyl-2-alkylthio-6-(arylcarbonyl or alpha-cyanoarylmethyl)-3,4-dihydropyrimidin-4(3H)-ones as novel non-nucleoside HIV-1 reverse transcriptase inhibitors” (J Med Chem, 2007) come the findings set out here.

For data set [1], the system named is Human immunodeficiency virus 1. Description: Antiviral activity against wild type HIV1 3B in MT4 cells after 4 days by MTT method. Format: functional, organism-based. Particulars: Human immunodeficiency virus 1, 3B, MT4, 96 h. The method, boiled down:
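MT-4 cells at 1 × 10⁵ cells/mL infected with HIV-1 IIIB (titrated as CCID₅₀) at MOI 0.02, then plated right away into serial compound dilutions (DMSO stocks, 50 mM or higher). After 4 days at 37 °C, viable cells were counted by MTT. IC₅₀ is the concentration giving 50% protection from viral cytopathogenicity.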
(In general: Formazan colour is commonly taken as a measure of viable cells.)

The nature of data set [2]: Selectivity index, CC50 for MT4 cells/IC50 for HIV1 3B. Format: functional. The method, boiled down: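 Ratio of CC₅₀ in uninfected MT-4 cells to IC₅₀ against HIV-1 IIIB cytopathogenicity in MT-4 cells. Both values come from the 4-day, 37 °C MTT read-out, run in parallel.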
Data set [3] in a line: Cytotoxicity against MT4 cells after 4 days by MTT method. The format is cell-based. Particulars: human. The method, boiled down: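 Uninfected MT-4 cells were run in parallel with the infected cultures across a range of compound concentrations (DMSO stocks, 50 mM or higher). After 4 days at 37 °C, viability was read by MTT. CC₅₀ is the concentration that cuts normal cell viability by 50%.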

A short description of data set [4]: Cytotoxicity against mock-infecected human PBMC. The format is cell-based. Particulars: mock-infected PBMC.
Data set [5] in a line: Selectivity index, CC50 for PBMC/IC50 for HIV1 3B. Format: functional.
Data set [6] deals with Human immunodeficiency virus 1. The data set can be described thus: Antiviral activity against HIV1 3B in human PBMC assessed by measuring p24 antigen production after 7 days by ELISA. The format is functional, organism-based. Particulars: Human immunodeficiency virus 1, 3B, 168 h. The gist of the method:
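Donor PBMCs were isolated by density centrifugation, stimulated with PHA for 3 days and washed in PBS. Cells (2 × 10⁵/200 µL) were plated in serial compound dilutions and infected with HIV at 1000 CCID₅₀ per mL. On day 4, medium was partly replaced with fresh medium containing compound. p24 antigen in the supernatant was measured by ELISA on day 7.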
In general terms: ELISA stands for enzyme-linked immunosorbent assay.

Broadly, the IC50 is the concentration that gives 50% inhibition. Higher therefore signals lower potency. Broadly, the CC50 is the concentration at which the toxic effect on the cells reaches its halfway point. A high value points to lower toxicity to the cells.

Structures are written as SMILES.

In turn, `C#CCSc1nc(C(=O)c2cccc3ccccc23)c(C)c(=O)[nH]1` displayed an IC50 in data set [1] of more than 124 µM. Further, in data set [2], the “Ratio CC50/IC50” value is listed as less than 1. In data set [3], this molecule had a CC50 at 96 h of 124 µM.
For the molecule `CCSc1nc(C(=O)c2ccccc2)cc(=O)[nH]1`, the IC50 in data set [1] was more than 247 µM. For the same molecule, the “Ratio CC50/IC50” value in data set [2] was less than 1. Also, half-maximal cytotoxicity in data set [3] (CC50 at 96 h) was put at 247 µM.
For `Cc1c(C(C#N)c2cccc3ccccc23)nc(SC2CCCC2)[nH]c1=O` (stereo unspecified) the same measures were 0.8 µM, 61 and 49.4 µM.
For the molecule `Cc1c(C(C#N)c2ccccc2)nc(SCC(=O)c2ccccc2)[nH]c1=O` (stereo unspecified), in data set [1], the IC50 was determined as 7.28 µM. In addition, the “Ratio CC50/IC50” value in data set [2] was found to be 7. Moreover, it took 53.8 µM to reach half-maximal cytotoxicity in data set [3] (CC50 at 96 h).
With `O=C(CSc1nc(C(=O)c2cccc3ccccc23)cc(=O)[nH]1)c1ccccc1`, the IC50 in data set [1] was more than 304 µM. The same molecule came in with a CC50 at 96 h in data set [3] of more than 304 µM.
The molecule `CCSc1nc(C(C#N)c2cccc3ccccc23)c(CC)c(=O)[nH]1` (stereo unspecified) had an IC50 in data set [1] of 1.17 µM. Further, in data set [2], the “Ratio CC50/IC50” value worked out at 103. This molecule yielded a CC50 at 96 h in data set [3] of 122 µM.
For `CCSc1nc(C(=O)c2cccc3ccccc23)cc(=O)[nH]1`, in that order: 37.6 µM, 6 and 242 µM.
For `CCc1c(C(C#N)c2ccccc2)nc(SCc2ccc([N+](=O)[O-])cc2)[nH]c1=O` (stereo unspecified), in that order: 1.33 µM, 26 and 34.2 µM.
In data set [1], `CCc1c(C(C#N)c2c(Cl)cccc2Cl)nc(SCc2ccc([N+](=O)[O-])cc2)[nH]c1=O` (stereo unspecified) yielded an IC50 of 2.22 µM. The “Ratio CC50/IC50” value in data set [2] is on record as 11. This molecule also had a CC50 at 96 h in data set [3] of 23.5 µM.
In turn, `CC(C)Sc1nc(C(C#N)c2cccc3ccccc23)cc(=O)[nH]1` (stereo unspecified) gave a 50% inhibitory concentration (IC50) in data set [1] of 0.66 µM. For the same molecule, the “Ratio CC50/IC50” value in data set [2] was found to be 82. The same molecule came in with a CC50 at 96 h in data set [3] of 53.2 µM.
In data set [1], `C=CCSc1nc(C(=O)c2cccc3ccccc23)c(CC)c(=O)[nH]1` came in with an IC50 of 16.9 µM. In addition, the “Ratio CC50/IC50” value in data set [2] came to 12. In addition, in data set [3], the CC50 at 96 h is 210 µM.
For `CCc1c(C(C#N)c2cccc3ccccc23)nc(SCC(=O)c2ccc(Cl)cc2)[nH]c1=O` (stereo unspecified), in that order: not below 35.7 µM, “<=3” and 117 µM.
For `CCc1c(C(=O)c2cccc3ccccc23)nc(SC(C)C)[nH]c1=O`, in that order: 6.79 µM, 26 and 179 µM.
In turn, `CC(C)c1c(C(=O)c2cccc3ccccc23)nc(SC2CCCC2)[nH]c1=O` yielded an IC50 in data set [1] of 10.9 µM. In addition, in data set [2], the “Ratio CC50/IC50” value stood at 2. The molecule also returned a CC50 at 96 h in data set [3] of 24.7 µM.
For `CC(C)c1c(C(C#N)c2cccc3ccccc23)nc(SC2CCCC2)[nH]c1=O` (stereo unspecified), in that order: 1.34 µM, 5 and 7.32 µM.
As to `CCc1c(C(=O)c2ccccc2)nc(SC2CCCC2)[nH]c1=O`, the IC50 in data set [1] was 4.69 µM. Besides, the “Ratio CC50/IC50” value in data set [2] was found to be 13. This molecule also returned a CC50 at 96 h in data set [3] of 60.4 µM.
Molecule `CCc1c(C(C#N)c2cccc3ccccc23)nc(SC2CCCC2)[nH]c1=O` (stereo unspecified) displayed an IC50 in data set [1] of 0.18 µM. Also, the “Ratio CC50/IC50” value in data set [2] was found to be 293. This molecule displayed a CC50 at 96 h in data set [3] of 51.9 µM.
For `O=C(c1cc(=O)[nH]c(SC2CCCC2)n1)c1cccc2ccccc12` the same measures were more than 21 µM, less than 1 and 21 µM.
For `Cc1c(C(C#N)c2cccc3ccccc23)nc(SCC(=O)c2ccc(Cl)cc2)[nH]c1=O` (stereo unspecified), the IC50 in data set [1] was determined as 4.71 µM. For the same molecule, the “Ratio CC50/IC50” value in data set [2] was 32. In addition, the midpoint of cytotoxicity in data set [3], the CC50 at 96 h, lay at 148 µM.
The molecule `CCc1c(C(=O)c2cccc3ccccc23)nc(SCc2ccccc2)[nH]c1=O` had an IC50 in data set [1] of more than 312 µM. The molecule also showed a CC50 at 96 h in data set [3] of more than 312 µM.
In turn, `COc1ccc(CSc2nc(C(C#N)c3ccccc3)c(C(C)C)c(=O)[nH]2)cc1` (stereo unspecified) registered an IC50 in data set [1] of 3.53 µM. The “Ratio CC50/IC50” value in data set [2] came to 8. The CC50 at 96 h in data set [3] is 26.8 µM.
For `C#CCSc1nc(C(C#N)c2cccc3ccccc23)c(CC)c(=O)[nH]1` (stereo unspecified) the same measures were 4.85 µM, 10 and 48 µM.
In data set [1], `CCc1c(C(C#N)c2cccc3ccccc23)nc(SCc2ccc([N+](=O)[O-])cc2)[nH]c1=O` (stereo unspecified) displayed an IC50 of 1.25 µM. In addition, the “Ratio CC50/IC50” value in data set [2] is 20. Also, in data set [3], half-maximal cytotoxicity (CC50 at 96 h) was put at 24.5 µM.
Regarding `COc1ccc(CSc2nc(C(C#N)c3cccc4ccccc34)c(C(C)C)c(=O)[nH]2)cc1` (stereo unspecified), the IC50 in data set [1] is more than 2.09 µM. Further, in data set [2], the “Ratio CC50/IC50” value was less than 1. Also, the CC50 at 96 h in data set [3] turned out to be 2.09 µM.
For `CCSc1nc(C(=O)c2cccc3ccccc23)c(CC)c(=O)[nH]1` the same measures were 27.8 µM, 7 and 197 µM.
For `Cc1c(C(C#N)c2ccccc2)nc(SC(C)C)[nH]c1=O` (stereo unspecified) the same measures were 0.002 µM, 4600 and 10.8 µM.
For `CCc1c(C(=O)c2ccc3ccccc3c2)nc(SCc2ccccc2)[nH]c1=O` the same measures were not below 60.8 µM, “<=3” and 157 µM.
`C=CCSc1nc(C(C#N)c2cccc3ccccc23)c(CC)c(=O)[nH]1` (stereo unspecified): in data set [1], it took 0.58 µM to reach half-maximal inhibition (IC50). The “Ratio CC50/IC50” value in data set [2] was more than 585. In data set [3], this molecule had a CC50 at 96 h of more than 346 µM.
In data set [1], `C#CCSc1nc(C(C#N)c2cccc3ccccc23)c(C)c(=O)[nH]1` (stereo unspecified) returned an IC50 of 2.7 µM. Moreover, the “Ratio CC50/IC50” value in data set [2] worked out at 17. In data set [3], the CC50 at 96 h came to 46.1 µM.
Turning to `CCc1c(C(C#N)c2ccccc2)nc(SC(C)C)[nH]c1=O` (stereo unspecified), in data set [1], the IC50 was found to be 0.64 µM. For the same molecule, in data set [2], the “Ratio CC50/IC50” value was found to be 91. Besides, the CC50 at 96 h in data set [3] is 58 µM.
In data set [1], `Cc1c(C(=O)c2ccccc2)nc(SC(C)C)[nH]c1=O` registered an IC50 of 2.05 µM. In data set [2], the “Ratio CC50/IC50” value was found to be 128. For the same molecule, it took 263 µM to reach half-maximal cytotoxicity in data set [3] (CC50 at 96 h).
In the case of `CCc1c(C(C#N)c2cccc3ccccc23)nc(SC(C)C)[nH]c1=O` (stereo unspecified), the IC50 in data set [1] is 0.24 µM; in data set [6] it was 1.66 µM. The “Ratio CC50/IC50” value is more than 1400 in data set [2] and more than 41 in data set [5]. Besides, the CC50 in data set [4] is more than 68.9 µM. For the same molecule, the CC50 at 96 h in data set [3] was more than 344 µM.
As for `N#CC(c1cc(=O)[nH]c(SC2CCCC2)n1)c1cccc2ccccc12` (stereo unspecified), the IC50 in data set [1] is more than 22.8 µM. Moreover, the “Ratio CC50/IC50” value in data set [2] is reported as less than 1. In data set [3], this molecule came in with a CC50 at 96 h of 22.8 µM.
For `Cc1c(C(C#N)c2cccc3ccccc23)nc(SCC(=O)c2ccccc2)[nH]c1=O` (stereo unspecified), the IC50 turned out to be 0.09 µM in data set [1] and 0.99 µM in data set [6]. The entries for the “Ratio CC50/IC50” value in data set [2] and in data set [5] were 1500 and 70, respectively. In data set [4], the CC50 was 69.9 µM. In data set [3], this molecule came in with a CC50 at 96 h of 164 µM.
`COc1ccc(CSc2nc(C(C#N)c3c(Cl)cccc3Cl)c(C(C)C)c(=O)[nH]2)cc1` (stereo unspecified) showed an IC50 in data set [1] of more than 23.5 µM. Further, the “Ratio CC50/IC50” value in data set [2] is less than 1. In addition, in data set [3], the CC50 at 96 h was found to be 23.5 µM.
For `Cc1c(C(C#N)c2ccccc2)nc(SC2CCCC2)[nH]c1=O` (stereo unspecified), in that order: 6.34 µM, 9 and 59 µM.
Regarding `Cc1c(Sc2ccccc2)n(COCCO)c(=O)[nH]c1=O` [HEPT], the “Ratio CC50/IC50” value in data set [2] stood at 80.
Regarding `Cc1ccnc2c1NC(=O)c1cccnc1N2C1CC1` [NEVIRAPINE], the IC50 in data set [1] was determined as 0.25 µM. In addition, the “Ratio CC50/IC50” value in data set [2] was more than 800. The molecule also yielded a CC50 at 96 h in data set [3] of more than 200 µM.
